Among the data in ChEMBL document CHEMBL2440058, “Synthesis and structure-activity relationship studies of novel dihydropyridones as androgen receptor modulators” (J Med Chem, 2013) are inhibition, Activity and IC50 values, retold here.

Data set [1] deals with T1, Androgen receptor (Homo sapiens) (UniProt P10275).
T1 sequence (whole entry): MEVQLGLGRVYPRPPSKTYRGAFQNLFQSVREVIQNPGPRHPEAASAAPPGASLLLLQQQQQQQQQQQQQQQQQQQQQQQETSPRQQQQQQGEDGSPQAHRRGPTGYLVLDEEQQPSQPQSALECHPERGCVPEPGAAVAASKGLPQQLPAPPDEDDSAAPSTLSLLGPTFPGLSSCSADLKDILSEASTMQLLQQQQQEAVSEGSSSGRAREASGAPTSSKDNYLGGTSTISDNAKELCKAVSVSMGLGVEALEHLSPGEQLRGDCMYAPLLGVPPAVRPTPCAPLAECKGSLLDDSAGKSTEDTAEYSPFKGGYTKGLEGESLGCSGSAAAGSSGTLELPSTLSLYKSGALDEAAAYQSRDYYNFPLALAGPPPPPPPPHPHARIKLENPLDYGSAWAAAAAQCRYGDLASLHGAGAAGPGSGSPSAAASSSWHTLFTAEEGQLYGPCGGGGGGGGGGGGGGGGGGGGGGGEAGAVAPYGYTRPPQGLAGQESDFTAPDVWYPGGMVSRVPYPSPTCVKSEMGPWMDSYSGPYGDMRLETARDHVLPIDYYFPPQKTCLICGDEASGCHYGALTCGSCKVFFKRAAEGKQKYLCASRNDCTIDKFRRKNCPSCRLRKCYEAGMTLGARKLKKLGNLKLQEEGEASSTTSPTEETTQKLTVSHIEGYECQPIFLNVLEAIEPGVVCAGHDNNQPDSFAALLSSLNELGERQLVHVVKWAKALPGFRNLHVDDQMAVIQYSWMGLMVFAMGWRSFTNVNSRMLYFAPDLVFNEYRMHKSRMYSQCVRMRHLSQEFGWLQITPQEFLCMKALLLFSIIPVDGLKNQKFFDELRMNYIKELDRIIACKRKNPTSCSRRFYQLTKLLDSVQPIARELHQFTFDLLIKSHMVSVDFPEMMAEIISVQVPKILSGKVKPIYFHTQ
As to the kind of experiment: Inhibition of androgen receptor in human LNCAP cells assessed as decrease in TMPRSS2 mRNA expression at 5 uM by RT-PCR analysis relative to control. In kind it is cell-based. Put shortly:
(§1)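 LNCaP cells grown in RPMI 1640 with 10% FBS at 37°C. Transcript levels measured by real-time RT-PCR with rRNA as the reference gene. Relative RNA calculated from threshold cycles by the comparative Ct method.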

The target of data set [2] is T1, Androgen receptor (Homo sapiens). As to the kind of experiment: Inhibition of androgen receptor in human LNCAP cells assessed as decrease in PSA mRNA expression at 5 uM by RT-PCR analysis relative to control. Type of data set: cell-based. Put shortly:
as §1

For data set [3] the target is unchanged. The settings on record: LNCaP, at 0.5 to 3 µM.
For data set [4], the system named is LNCaP. As to the kind of experiment: Cytotoxicity against human LNCAP cells at 5.56 to 50 uM after 48 hrs by 7-AAD dye-based flow cytometric analysis. Type of data set: cell-based. The method, boiled down: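 LNCaP cells (RPMI 1640, 10% FBS, 37°C) exposed to compound for 48 h in 10% FBS medium; 1% DMSO as vehicle control. Viable cell count measured by flow cytometry using 7-AAD viability stain.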
For orientation: A flow cytometer gives signals particle by particle.

Data set [5] addresses T2, Androgen receptor (Homo sapiens, UniProt P10275).
T2 sequence (P10275 whole entry): T1 sequence (whole entry)
As to the kind of experiment: Displacement of Fluormone AL Green from androgen receptor ligand binding domain (unknown origin) after 4 hrs by fluorescence polarization assay. In general terms: Fluorescence polarisation rises when a labelled molecule tumbles more slowly, as on binding a larger partner.

Calls of active or inactive are those of the source.

For the compound `O=C1C=CN(C(=O)Oc2ccccc2)[C@H](c2ccccc2)[C@H]1O` (racemic), the inhibition in data set [1] and in data set [2] was 90% each time.
Take `CC(C)(C)[Si](C)(C)O[C@H]1C(=O)C=CN(C(=O)Oc2ccccc2)[C@@H]1c1ccc2c(c1)OCO2` (racemic): the inhibition in data set [1] and in data set [2] was 90% throughout.
Turning to `O=C1C=CN(C(=O)c2ccccc2)[C@H](c2ccccc2)[C@H]1O` (racemic), the inhibition in data set [1] and in data set [2] was 90% in each case.
Turning to `O=C(Cc1ccccc1)O[C@H]1C(=O)C=CN(C(=O)/C=C/c2ccccc2)[C@@H]1c1ccccc1` (racemic), the inhibition entry in data set [1] and in data set [2] was “Active” each time.
With `O=C(O[C@H]1C(=O)C=CN(C(=O)/C=C/c2ccccc2)[C@@H]1c1ccccc1)C1CC1` (racemic), the inhibition result in data set [1] and in data set [2] was “Active” in each case.
Consider `O=C(O[C@H]1C(=O)C=CN(C(=O)/C=C/c2ccccc2)[C@@H]1c1ccccc1)c1ccc(F)cc1C(F)(F)F` (racemic), for which the inhibition result in data set [3] was “inactive”. The inhibition entry in data set [1] and in data set [2] was “Active” in each case. The Activity result in data set [4] is “Non-toxic”. Further, in data set [5], the IC50 is 30.1 µM.
In the case of `CC(C)[C@@H]1[C@@H](OC(=O)c2ccc(F)cc2C(F)(F)F)C(=O)C=CN1C(=O)Oc1ccccc1` (racemic), the inhibition entry in data set [1] and in data set [2] was “Active” in each case.
Turning to `O=C1C=CN(C(=O)Oc2ccccc2)[C@H](c2cccc(-c3ccccc3)c2)[C@H]1O` (racemic), the inhibition in data set [1] and in data set [2] was 90% in each case.
Turning to `C[C@@H]1[C@@H](OC(=O)c2ccc(F)cc2C(F)(F)F)C(=O)C=CN1C(=O)Oc1ccccc1` (racemic), the inhibition result in data set [1] and in data set [2] was “Active” in each case.
`O=C(O[C@H]1C(=O)C=CN(C(=O)Oc2ccccc2)[C@@H]1c1ccc2c(c1)OCO2)c1ccc(F)cc1C(F)(F)F` (racemic): the inhibition entry in data set [1] and in data set [2] was “Active” each time.
`Cc1csc([C@@H]2[C@@H](OC(=O)N(C)c3ccccc3)C(=O)C=CN2C(=O)Oc2ccccc2)c1` (racemic): the inhibition in data set [1] and in data set [2] was 90% throughout.
Regarding `O=C(O[C@H]1C(=O)C=CN(C(=O)c2ccccc2)[C@@H]1c1ccccc1)c1ccc(F)cc1C(F)(F)F` (racemic), the inhibition in data set [1] and in data set [2] was 90% in each case.
Regarding `Cc1csc([C@H]2NC=CC(=O)[C@@H]2OC(=O)N(C)c2ccccc2)c1` (racemic), the inhibition in data set [1] and in data set [2] was 90% in each case.
Regarding `O=C1C=CN(C(=O)Oc2ccccc2)[C@H](c2ccc3c(c2)OCO3)[C@H]1O` (racemic), the inhibition in data set [1] and in data set [2] was 90% throughout.
As for `O=C(O[C@H]1C(=O)C=CN(C(=O)Oc2ccccc2)[C@@H]1c1ccccc1)c1ccc(F)cc1C(F)(F)F` (racemic), the inhibition entry in data set [1] and in data set [2] was “Active” in each case.
For the compound `O=C1C=CN[C@H](c2ccccc2)[C@H]1O` (racemic), the inhibition in data set [1] and in data set [2] was 90% in each case.
On to `O=C(O[C@H]1C(=O)C=CN(C(=O)Oc2ccccc2)[C@@H]1c1cc(F)cc(F)c1)c1ccc(F)cc1C(F)(F)F` (racemic), for which the inhibition result in data set [1] and in data set [2] was “Active” each time.
Take `O=C1C=CN(C(=O)/C=C/c2ccccc2)[C@H](c2ccccc2)[C@H]1O` (racemic): the inhibition entry in data set [1] and in data set [2] was “Active” in each case.
With `COc1ccc(C(=O)O[C@H]2C(=O)C=CN(C(=O)/C=C/c3ccccc3)[C@@H]2c2ccccc2)cc1` (racemic), the inhibition result in data set [1] and in data set [2] was “Active” throughout.
`Cc1csc([C@@H]2[C@@H](O)C(=O)C=CN2C(=O)Oc2ccccc2)c1` (racemic): the inhibition in data set [1] and in data set [2] was 90% each time.
Turning to `O=C1C=CN(C(=O)Oc2ccccc2)[C@H](c2ccccc2)C1` (racemic), the inhibition in data set [1] and in data set [2] was 90% in each case.
In the case of `Cc1csc([C@@H]2[C@@H](OC(=O)N(C)c3ccccc3)C(=O)C=CN2C(=O)c2ccc(C(F)(F)F)nc2)c1` (racemic), the inhibition in data set [1] and in data set [2] was 90% in each case.
With `O=C(/C=C/c1cccc(C(F)(F)F)c1)O[C@H]1C(=O)C=CN(C(=O)/C=C/c2ccccc2)[C@@H]1c1ccccc1` (racemic), the inhibition entry in data set [1] and in data set [2] was “Active” throughout.
For the compound `O=C1C=CN(C(=O)Oc2ccccc2)[C@H](c2ccc(-c3ccccc3)cc2)C1` (racemic), the inhibition in data set [1] and in data set [2] was 90% each time.
Turning to `CC(C)(C)[Si](C)(C)O[C@H]1C(=O)C=CN(C(=O)C2CC2)[C@@H]1c1ccc2c(c1)OCO2` (racemic), the inhibition in data set [1] and in data set [2] was 90% each time.
For the compound `O=C(O[C@H]1C(=O)C=CN(C(=O)Oc2ccccc2)[C@@H]1c1cccc(-c2ccccc2)c1)c1ccc(F)cc1C(F)(F)F` (racemic), the inhibition entry in data set [1] and in data set [2] was “Active” throughout.
As to `Cc1csc([C@@H]2[C@@H](OC(=O)N(C)c3ccccc3)C(=O)C=CN2C(=O)C2CC2)c1` (racemic), the inhibition in data set [1] and in data set [2] was 90% in each case.
Take `N#Cc1ccc(C(=O)O[C@H]2C(=O)C=CN(C(=O)/C=C/c3ccccc3)[C@@H]2c2ccccc2)cc1` (racemic): the inhibition result in data set [1] and in data set [2] was “Active” in each case.
In the case of `CC(C)(C)[Si](C)(C)O[C@H]1C(=O)C=CN(C(=O)Oc2ccccc2)[C@@H]1c1ccccc1` (racemic), the inhibition in data set [1] and in data set [2] was 90% in each case.
As to `CC(C)(C)[Si](C)(C)O[C@H]1C(=O)C=CN[C@@H]1c1ccc2c(c1)OCO2` (racemic), the inhibition in data set [1] and in data set [2] was 90% in each case.
As to `O=C(O[C@H]1C(=O)C=CN(C(=O)/C=C/c2ccccc2)[C@@H]1c1ccccc1)c1ccccc1C(F)(F)F` (racemic), the inhibition result in data set [1] and in data set [2] was “Active” in each case.
`CC(C)=C[C@@H]1[C@@H](OC(=O)c2ccc(F)cc2C(F)(F)F)C(=O)C=CN1C(=O)Oc1ccccc1` (racemic): the inhibition entry in data set [1] and in data set [2] was “Active” throughout.
In the case of `CC(C)(C)[Si](C)(C)O[C@H]1C(=O)C=CN(C(=O)c2ccc(C(F)(F)F)nc2)[C@@H]1c1ccc2c(c1)OCO2` (racemic), the inhibition in data set [1] and in data set [2] was 90% in each case.
For the compound `Cc1csc([C@@H]2[C@@H](OC(=O)c3ccc(F)cc3C(F)(F)F)C(=O)C=CN2C(=O)Oc2ccccc2)c1` (racemic), the inhibition result in data set [1] and in data set [2] was “Active” each time.
Turning to `N#Cc1cccc(C(=O)O[C@H]2C(=O)C=CN(C(=O)/C=C/c3ccccc3)[C@@H]2c2ccccc2)c1` (racemic), the inhibition result in data set [1] and in data set [2] was “Active” throughout.
As to `CC(C)(C)[Si](C)(C)O[C@H]1C(=O)C=CN(C(=O)Cc2ccccc2)[C@@H]1c1ccc2c(c1)OCO2` (racemic), the inhibition in data set [1] and in data set [2] was 90% throughout.
As to `O=C(O[C@H]1C(=O)C=CN(C(=O)/C=C/c2ccccc2)[C@@H]1c1ccccc1)c1ccc(Cl)cc1` (racemic), the inhibition result in data set [1] and in data set [2] was “Active” throughout.

As usually defined, the inhibition is the relative decrease from the control value, in per cent. What is called IC50 is the midpoint of a concentration-inhibition curve.
